PostGolgi yeast – phenotypic screen on post-Golgi transport, primary screen; post-Golgi transport phenotypic cell assay; inhibition, % at 10 µM; actives 0.9% (n = 98,000); AID 739, 2007;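 also: yeast cells grown in 1536-well plates; yeast grown about 18 h at 30C before absorbance read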
EphB4 antag – EphB4-ephrin-B2 interaction antagonists, primary screen, biochemical, TNYL-RAW peptide probe, fluorescence polarization | Ephrin type-B receptor 4 (Homo sapiens), P54760 | EphB4 LBD / TNYL-RAW-Alexa532 peptide | inhibition, % at 7 µM | actives 0.15% (n = 97,000) | AID 720, 2007;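 active = inhibition above the screen-wide mean inhibition plus 3 SD, cut at about 15% in these data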;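 also: 0% = DMSO wells and 100% = excess unlabeled TNYL-RAW peptide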
Target sequence (P54760 whole entry, looked up, the tested form may be a part): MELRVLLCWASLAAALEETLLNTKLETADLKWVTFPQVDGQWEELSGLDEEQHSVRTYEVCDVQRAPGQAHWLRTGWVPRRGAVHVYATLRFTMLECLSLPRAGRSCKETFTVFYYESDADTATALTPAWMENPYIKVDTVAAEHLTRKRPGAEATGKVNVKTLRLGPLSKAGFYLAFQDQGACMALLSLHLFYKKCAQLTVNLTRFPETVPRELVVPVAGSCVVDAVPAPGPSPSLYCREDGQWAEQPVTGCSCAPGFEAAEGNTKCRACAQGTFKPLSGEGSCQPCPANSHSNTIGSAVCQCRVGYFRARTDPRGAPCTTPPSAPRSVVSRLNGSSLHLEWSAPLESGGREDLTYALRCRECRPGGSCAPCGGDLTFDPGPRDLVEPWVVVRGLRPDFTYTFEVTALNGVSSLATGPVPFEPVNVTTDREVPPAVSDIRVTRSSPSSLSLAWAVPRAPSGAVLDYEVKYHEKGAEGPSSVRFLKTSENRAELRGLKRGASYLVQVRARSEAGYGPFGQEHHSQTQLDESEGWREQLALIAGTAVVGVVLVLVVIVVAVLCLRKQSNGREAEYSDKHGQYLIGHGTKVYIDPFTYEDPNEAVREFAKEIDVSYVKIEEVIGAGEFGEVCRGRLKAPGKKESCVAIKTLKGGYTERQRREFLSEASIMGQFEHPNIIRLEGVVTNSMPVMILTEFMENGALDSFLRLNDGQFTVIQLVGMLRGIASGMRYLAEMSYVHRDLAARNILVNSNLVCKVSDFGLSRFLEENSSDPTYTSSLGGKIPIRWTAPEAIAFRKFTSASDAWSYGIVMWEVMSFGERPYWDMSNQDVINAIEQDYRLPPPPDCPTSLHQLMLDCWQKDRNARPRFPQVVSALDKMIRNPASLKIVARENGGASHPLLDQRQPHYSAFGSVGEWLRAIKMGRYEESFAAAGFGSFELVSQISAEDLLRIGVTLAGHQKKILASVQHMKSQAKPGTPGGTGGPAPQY
tolC growth inh – growth inhibitors of E. coli tolC mutant, primary screen, strain BW25113 ΔtolC::kan, 384-well; actives 2.2% (n = 65,000); OD615; growth inhibition, % at 10 µM (by protocol);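 active = growth inhibition at or above a cutoff equal to the mean over every tested compound plus 3 SD, cut at about 60% in these data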;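 also: growth measured after 20 h incubation at 37 °C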
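System: E. coli ΔtolC::kan strain BW25113; Buffer or medium: LB broth supplemented with 50 µg/mL kanamycin; Compound: 10 µM final, single dose; Incubation: bacterial growth with compound for 20 h at 37 °C; Signal: A615 absorbance measurement; Evaluation: growth inhibition in percent.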
E coli WT exp – growth inhibitors of wild-type E. coli, primary screen, strain BW25113, expanded library, OD600; actives 0.15% (n = 98,000); OD600 absorbance; growth inhibition, % at 100 µM;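 active = growth inhibition above about 50% at one test dose, limit read from the data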;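 also: growth measured after 20 h incubation at 37 °C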
PostGolgi ctrl – growth inhibition of yeast control strain, primary screen, counter-screen for post-Golgi transport modulator project; efflux-deficient yeast background strain, growth absorbance A615, 16 h; inhibition, % at 10 µM; actives 5% (n = 98,000); AID 738, 2007
Active calls of the source: *; . = no result given. An excerpt weighted towards active compounds, which were near 6% of everything screened. Rule as the data show it, unless noted: active = inhibition above about 30%; inactive = the rest.

SMILES | PostGolgi yeast | EphB4 antag | tolC growth inh | E coli WT exp | PostGolgi ctrl
C/C(=N/NS(=O)(=O)c1ccc(Cl)cc1)c1cccc(NC(=O)c2ccc(Cl)cc2Cl)c1 | -4 | -11 | . | -6 | 2
CCc1oc(C(=O)O)cc1COC | -21 | -4 | -28 | 2 | 33*
CC(CNC(=O)C(=O)NC(C)CCc1ccccc1)Cc1ccccc1 (centres undefined) | -3 | 5 | . | -5 | 4
CCN(CC)c1nc2ccccc2nc1-n1nc(C)cc1C | -10 | 1 | . | -4 | 43*
Oc1ccc(N=Nc2n[nH]c(-c3ccc(Cl)cc3)n2)cc1 | 0 | 6 | . | 7 | 19
Cc1ccc(C(=O)Nc2ccon2)cc1S(=O)(=O)N1CCCC1 | 4 | -3 | . | 7 | 12
COc1ccc(-n2ncc3c(N(C)C4CCCCC4)ncnc32)cc1 | . | . | 76* | . | .
COCCN1C(=O)C(=O)/C(=C(/O)c2cccc(OC)c2)C1c1ccco1 (centres undefined) | -4 | 0 | -13 | 0 | 32*
O=C(COc1ccc(Cl)cc1)Nc1nnc(-c2ccc3c(c2)CCCC3)o1 | 12 | -6 | 100* | -8 | 14
CC(C)(C)n1nnnc1C(c1cc2cc3c(cc2[nH]c1=O)OCCO3)N1CCSCC1 (centres undefined) | 2 | 4 | 21 | 0 | -1
CC(C)Cn1c(=O)c2ccccc2c2ccccc2c1=O | 3 | 0 | 45 | -1 | 33*
Nc1nonc1-c1nc2ccccc2n1Cc1ccc(F)cc1Cl | 4 | 2 | -13 | -16 | 11
CCc1sc(C(=O)Nc2cc(Cl)ccc2N2CCCCC2)cc1C | 64* | 2 | . | -22 | 41*
O=C(NC1CCCCC1)c1cccc(Cn2cc(Cl)cn2)c1 | 0 | 0 | . | 3 | 1
CN1/C(=C\C(=O)COC(=O)C2COc3ccccc3O2)C(C)(C)c2ccccc21 (centres undefined) | 26 | 8 | -1 | -11 | 2
COc1cccc(CNn2c(-c3cccc(C)c3)nc3ccccc3c2=O)c1O | -1 | -3 | 28 | -3 | 47*
CSc1ccccc1C(=O)Nc1cccc(C(C)O)c1 (centres undefined) | 4 | -4 | 4 | 6 | -2
CC(C)(C)C(=O)COC(=O)CNC(=O)c1ccc(Oc2ccccc2)cc1 | 6 | -6 | . | 0 | 0
Cc1ccc(Cn2c(N3CCCCCC3)nc3c2c(=O)[nH]c(=O)n3C)cc1 | 6 | -6 | 16 | 3 | 43*
COc1ccc(C(=O)c2c(C(F)(F)F)oc3c2C(=O)c2ccccc2C3=O)cc1 | 84* | 5 | . | -18 | 46*
COc1ccc(-c2ccnc3nc(N4CCN(c5ccccc5)CC4)nn23)cc1 | -2 | -2 | . | -4 | 53*
Cc1cc(C)n2c(SCc3cccs3)nnc2n1 | -7 | -3 | -1 | 9 | 37*
CSCCC(NC(=O)COc1ccccc1)C(=O)N1CCN(c2ccccc2F)CC1 (centres undefined) | -3 | -5 | 2 | 0 | 1
CSc1ncc(Cl)c(C(=O)NCc2ccc3c(c2)OCO3)n1 | -7 | 6 | -1 | -6 | 2
O=C(Nc1ccc(N2CCN(C(=O)c3ccco3)CC2)c(Cl)c1)c1cccs1 | -7 | -1 | 71* | -17 | 28
SMILES | PostGolgi yeast | EphB4 antag | tolC growth inh | E coli WT exp | PostGolgi ctrl
Cc1csc(N2CCc3ccccc32)n1 | 13 | 1 | -1 | 3 | 31*
COc1ccc(OCc2nnc3n2N=C(c2ccc(OC)cc2)CS3)cc1 | -2 | -1 | 16 | -10 | 32*
O=C(Cc1sc(-c2ccccc2Cl)nc1-c1ccccc1)Nc1ccc(F)cc1 | 19 | -1 | . | -3 | -1
Cc1ccccc1NC(=S)NNC(=O)c1csc2c1CCC(C)C2 (centres undefined) | 4 | -1 | . | -4 | 7
COc1cc(C=O)c(Br)cc1OC1CCCC1 | 3 | 1 | . | 3 | 34*
CCOC(=O)c1cnc2scnn2c1=O | 6 | 8 | -12 | 1 | 37*
Cn1c(CNC2CCCCC2)c(C#N)c2ccccc21 | -7 | 6 | . | 6 | 11
c1ccc(CCc2nn3c(C4COc5ccccc5O4)nnc3s2)cc1 (centres undefined) | 5 | -1 | 27 | 1 | 31*
Cc1cccc(C)c1NC(=O)N1CCC(n2c(=O)[nH]c3ccccc32)CC1 | -7 | 1 | . | -1 | 33*
CN(C)S(=O)(=O)c1cccc(NC(=O)COC(=O)CCc2nc3ccccc3s2)c1 | 0 | -5 | . | 7 | -3
O=C(CCCn1c(=S)[nH]c2cc3c(cc2c1=O)OCO3)N1CCN(c2ccc(F)cc2)CC1 | -2 | -5 | 17 | -5 | 8
CCOC(=O)c1c(C)[nH]c2c1cc(O)c1ccccc12 | 3 | 5 | . | 3 | 7
CCN(CC)CCN(Cc1cc2cc(C)ccc2[nH]c1=O)C(=O)Nc1ccccc1OC | -3 | 1 | -13 | 2 | -6
Nc1nc2ccc([N+](=O)[O-])c(N)c2s1 | -20 | 9 | . | 39 | -1
CC1CCCN(S(=O)(=O)c2ccc(NC(=O)c3cccc(-n4cnnn4)c3)cc2)C1 (centres undefined) | 11 | 5 | 73* | -10 | 5
CCOc1ccc(NC(=O)CSc2nnc(-c3ccccc3Cl)n2Cc2ccco2)cc1 | 7 | -3 | 33 | -4 | 35*
COc1ccc(NC(=O)CC2C(=O)N(c3cccc(OC)c3)C(=O)N2CCC(C)C)cc1 (centres undefined) | 6 | -7 | . | -15 | 5
Cc1ccc(S(=O)(=O)Nc2nc3ccccc3nc2NCc2ccco2)cc1 | 1 | 3 | 20 | 0 | 13
CC(=O)c1sc(N2C(=O)c3oc4ccccc4c(=O)c3C2c2ccc(C)o2)nc1C (centres undefined) | . | . | 4 | . | .
Cc1ccc2c(c1)cc(CN(Cc1ccco1)S(=O)(=O)c1ccccc1)c1nnnn12 | -3 | 0 | 15 | -4 | 45*
CC1=Nc2ccccc2/C1=C\c1nc(-c2ccc(C(F)(F)F)cc2)oc1O | 0 | 25* | . | 2 | 4
CN(/C(=N\S(=O)(=O)c1ccccc1)C(F)(F)F)c1ccccc1 | -7 | 8 | . | 5 | -6
CCCn1c(SCc2cc(=O)oc3ccc4ccccc4c23)n[nH]c1=O | 30* | . | 19 | 5 | -3
O=C(Oc1ccc(-c2nnco2)cc1)N(c1ccccc1)c1ccccc1 | -5 | 2 | 31 | 0 | 26
Cc1[nH]n2c(=O)c3c(nc2c1-c1cccc2ccccc12)CCC3 | -9 | -7 | . | 4 | -1
Cc1cccc(S(=O)(=O)Nc2nc3ccccc3nc2NCc2ccco2)c1 | -2 | -5 | 75* | -3 | 14
